From ChEMBL document CHEMBL1150373, “Selection of phage-displayed peptides that bind to a particular ligand-bound antibody” (Bioorg Med Chem, 2008)
Peptide text beside a SMILES is read from it.

Columns and labels:
[1] = Binding affinity to fragment antigen binding portion of mouse-human chimeric 93F3 antibody assessed as relative signal by ELISA in presence of 10 uM 5-{[4-(3,5-dioxohexyl)phenyl]amino}-5-oxopentanoic acid
Method in brief: (§1)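 Antibody 93F3 coated on microtiter wells (1 µg/25 µL PBS, 37 °C 1 h), blocked with 3% BSA/PBS at 37 °C 1 h. Phage culture supernatant was added with diketone (final 10 µM, from 20 µM in 1% DMSO/PBS) or PBS alone, then incubated 37 °C 1 h. Wells washed with water; bound phage detected with anti-M13–HRP plus ABTS/H2O2, A405.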

[2] = Binding affinity to fragment antigen binding portion of mouse-human chimeric 93F3 antibody assessed as relative signal by ELISA in presence of 10 uM 2-acetylcyclohexanone; method in brief: as §1
[3] = Binding affinity to fragment antigen binding portion of mouse-human chimeric 93F3 antibody assessed as relative signal by ELISA; method in brief: as §1
[4] = Binding affinity to fragment antigen binding portion of mouse-human chimeric 93F3 antibody assessed as relative signal by ELISA in presence of 10 uM 6-(4-nitrophenyl)hexane-2,4-dione; method in brief: as §1
[5] = Binding affinity to mouse-human chimeric antibody 93F3

Compound	Activity [1]	Activity [2]	Activity [3]	Activity [4]	Kd [5]
CC(=O)CC(=O)CCc1ccccc1					1000 nM
CC(C)C[C@H](NC(=O)[C@H](Cc1cnc[nH]1)NC(=O)[C@H](Cc1c[nH]c2ccccc12)NC(=O)[C@@H]1CCCN1C(=O)[C@@H](N)CS)C(=O)N[C@@H](CC(C)C)C(=O)N1CCC[C@H]1C(=O)N[C@@H](Cc1ccccc1)C(=O)N[C@@H](CS)C(=O)O (H-CPWHLLPFC-OH)	0.1	0.8	1	0.2	
CC(C)C[C@H](NC(=O)[C@H](Cc1c[nH]c2ccccc12)NC(=O)[C@H](Cc1cnc[nH]1)NC(=O)[C@@H](NC(=O)[C@H](Cc1ccccc1)NC(=O)[C@@H]1CCCN1C(=O)[C@@H](NC(=O)[C@@H](N)CS)[C@@H](C)O)[C@@H](C)O)C(=O)N[C@@H](CS)C(=O)O (H-CTPFTHWLC-OH)	1	0.1	0.1	0.1	
CC(C)C[C@@H](NC(=O)[C@H](Cc1ccc(O)cc1)NC(=O)[C@@H](N)Cc1c[nH]c2ccccc12)C(=O)N1CCC[C@H]1C(=O)N[C@@H](CC(=O)O)C(=O)N[C@@H](CC(N)=O)C(=O)N1CCC[C@H]1C(=O)N[C@@H](CO)C(=O)N[C@H](C(=O)N[C@@H](Cc1c[nH]c2ccccc12)C(=O)N[C@@H](Cc1cnc[nH]1)C(=O)N[C@H](C(=O)O)[C@@H](C)O)[C@@H](C)O	0.1	0.7	1	0.1	

Continued, values first:

Activity [1]	Activity [2]	Activity [3]	Activity [4]	Kd [5]	Compound
0.1	0.7	1	0.2		H-QVPWSYLANGLL-OH
0.1	1	0.2	0.1		C[C@H](O)[C@H](NC(=O)[C@@H]1CCCN1C(=O)[C@H](Cc1ccccc1)NC(=O)[C@H](Cc1c[nH]c2ccccc12)NC(=O)[C@H](Cc1c[nH]c2ccccc12)NC(=O)[C@@H]1CCCN1C(=O)[C@@H](N)CS)C(=O)N[C@@H](CCC(N)=O)C(=O)N[C@@H](CS)C(=O)O
1	0.2	0.2	0.2		CC(C)C[C@H](NC(=O)[C@H](C)NC(=O)[C@H](Cc1cnc[nH]1)NC(=O)[C@@H](NC(=O)[C@H](CC(C)C)NC(=O)[C@@H]1CCCN1C(=O)[C@H](CO)NC(=O)[C@@H](N)CS)[C@@H](C)O)C(=O)N[C@@H](CS)C(=O)O (H-CSPLTHALC-OH)
